Experimental data: ChEMBL document CHEMBL1649165, “Activity profile in vitro of micafungin against Spanish clinical isolates of common and emerging species of yeasts and molds” (2009)
Values after ≈ are worked out from the molar mass of the structure shown.

Tests used:
Assay type in all cases: functional
Neurospora sitophila = test: Antimicrobial activity against Chrysonilia sitophila by broth microdilution method
In short: (§1)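 Clinical mould isolates, tested by broth microdilution using the AFST-EUCAST reference method for filamentous fungi. For echinocandins, the endpoint was the minimum effective concentration: the lowest drug concentration giving aberrant hyphal growth, read with an inverted microscope.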

[1] = system: Cryptococcus deneoformans; test: Antimicrobial activity against Cryptococcus neoformans var. neoformans by broth microdilution method
In short: (§2)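 Clinical isolates of nonfermentative yeasts, tested by broth microdilution following EUCAST recommendations. The only change from that method was a minor modification to improve growth.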

Trichosporon dermatis = test: Antimicrobial activity against Trichosporon dermatis by broth microdilution method; settings: Cutaneotrichosporon dermatis
In short: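 Nonfermentative yeast clinical isolates (Rhodotorula, Trichosporon) tested by broth microdilution. The EUCAST yeast recommendations were followed strictly, with one minor modification to improve growth. MIC was read as the endpoint.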

Aspergillus sclerotiorum = test: Antimicrobial activity against Aspergillus sclerotiorum by broth microdilution method; in short: as §1
Aureobasidium pullulans = test: Antimicrobial activity against Aureobasidium pullulans by broth microdilution method
Beauveria bassiana = test: Antimicrobial activity against Beauveria bassiana by broth microdilution method; in short: as §1
Fusarium verticillioides = test: Antimicrobial activity against Fusarium verticillioides by broth microdilution method
In short: (§3)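 Filamentous fungus clinical isolates tested by the AFST-EUCAST reference broth microdilution method for moulds. For echinocandins, the endpoint was the minimum effective concentration: the lowest drug concentration giving aberrant hyphal growth, read with an inverted microscope.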

Acremonium sp. = test: Antimicrobial activity against Acremonium sp.by broth microdilution method; in short: as §1
[Candida] zeylanoides = Antimicrobial activity against Candida zeylanoides by broth microdilution method; settings: Dujonia zeylanoides
In short: (§4)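 Clinical isolates from human patients, tested by broth microdilution using the AFST-EUCAST reference procedure for fermentative yeasts. The MIC was read per that reference method.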

Aspergillus = test: Antimicrobial activity against Aspergillus spp. by broth microdilution method; in short: as §1
Exophiala jeanselmei = test: Antimicrobial activity against Exophiala jeanselmei by broth microdilution method
Kluyveromyces marxianus = test: Antimicrobial activity against Candida kefyr by broth microdilution method; in short: as §4
Cladosporium = test: Antimicrobial activity against Cladosporium spp. by broth microdilution method; in short: as §1
Naganishia albida = test: Antimicrobial activity against Cryptococcus albidus by broth microdilution method; in short: as §2
Scytalidium hyalinum = test: Antimicrobial activity against Scytalidium hyalinum by broth microdilution method; settings: Neoscytalidium hyalinum; in short: as §3
Fennellia nivea = test: Antimicrobial activity against Aspergillus niveus by broth microdilution method; in short: as §1
Aspergillus sydowii = test: Antimicrobial activity against Aspergillus sydowii by broth microdilution method; in short: as §1
Candida tropicalis = test: Antimicrobial activity against Candida tropicalis by broth microdilution method; in short: as §4
Saksenaea vasiformis = test: Antimicrobial activity against Saksenaea vasiformis by broth microdilution method; in short: as §3
Penicillium = test: Antimicrobial activity against Penicillium spp. by broth microdilution method; in short: as §3
Lewia infectoria = test: Antimicrobial activity against Alternaria infectoria by broth microdilution method; in short: as §1
[2] = Antimicrobial activity against Rhizopus microsporus by broth microdilution method; in short: as §3
[Candida] intermedia = Antimicrobial activity against Candida intermedia by broth microdilution method; settings: Sungouiella intermedia; in short: as §4
[3] = system: Kazachstania pintolopesii; test: Antimicrobial activity against Candida pintolopesii by broth microdilution method; settings: Arxiozyma pintolopesii; in short: as §4
Torulaspora delbrueckii = test: Antimicrobial activity against Candida coliculosa by broth microdilution method; in short: as §4
Lichtheimia corymbifera = test: Antimicrobial activity against Mycocladus corymbiferus by broth microdilution method; in short: as §3
Hortaea werneckii = test: Antimicrobial activity against Hortaea werneckii by broth microdilution method
Saccharomyces cerevisiae = test: Antimicrobial activity against Saccharomyces cerevisiae by broth microdilution method
Aspergillus ustus = test: Antimicrobial activity against Aspergillus ustus by broth microdilution method; in short: as §1
[4] = system: Meyerozyma guilliermondii; test: Antimicrobial activity against Candida guilliermondii by broth microdilution method; in short: as §4
[5] = Antimicrobial activity against Hormographiella aspergillata by broth microdilution method; settings: Coprinopsis cinerea; in short: as §3
Debaryomyces hansenii = test: Antimicrobial activity against Candida famata by broth microdilution method; in short: as §4
Aspergillus niger = test: Antimicrobial activity against Aspergillus niger by broth microdilution method; in short: as §1
Yarrowia lipolytica = test: Antimicrobial activity against Yarrowia lipolytica by broth microdilution method
Paecilomyces lilacinus = test: Antimicrobial activity against Paecilomyces lilacinus by broth microdilution method; settings: Purpureocillium lilacinum; in short: as §3
Exophiala dermatitidis = test: Antimicrobial activity against Exophiala dermatitidis by broth microdilution method
Trichosporon domesticum = test: Antimicrobial activity against Trichosporon mycotoxinivorans by broth microdilution method; settings: Apiotrichum domesticum
In short: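 Spanish human clinical isolates were tested as nonfermentative yeasts by broth microdilution. The method strictly followed the EUCAST recommendations, with a minor modification to improve growth, and the read-out was the MIC.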

Candida parapsilosis = test: Antimicrobial activity against Candida parapsilosis by broth microdilution method; settings: Lodderomyces parapsilosis; in short: as §4
Fusarium reticulatum = test: Antimicrobial activity against Fusarium reticulatum by broth microdilution method; in short: as §3
Papiliotrema laurentii = test: Antimicrobial activity against Cryptococcus laurentii by broth microdilution method; in short: as §2
Rhizomucor = test: Antimicrobial activity against Rhizomucor spp.by broth microdilution method; in short: as §3
Trichoderma = test: Antimicrobial activity against Trichoderma spp. by broth microdilution method; in short: as §3
Fusarium proliferatum = test: Antimicrobial activity against Fusarium proliferatum by broth microdilution method; in short: as §1
Fusarium oxysporum = test: Antimicrobial activity against Fusarium oxysporum by broth microdilution method; in short: as §1

C[C@@H]1[C@H](O)[C@@H](C)/C=C/C=C/C=C/C=C/C=C/C=C/C=C/[C@H](O[C@@H]2O[C@H](C)[C@@H](O)[C@H](N)[C@@H]2O)C[C@@H]2O[C@](O)(C[C@@H](O)C[C@@H](O)[C@H](O)CC[C@@H](O)C[C@@H](O)CC(=O)O[C@H]1C)C[C@H](O)[C@H]2C(=O)O [AMPHOTERICIN B]
MIC50 (Neurospora sitophila): 0.5 µg/mL (≈ 0.541 µM) | MIC90 (Neurospora sitophila): > 16 µg/mL | MIC50 [1]: 0.12 µg/mL (≈ 0.13 µM) | MIC90 [1]: 2 µg/mL (≈ 2.16 µM) | MIC50 (Trichosporon dermatis): 0.5 µg/mL (≈ 0.541 µM) | MIC90 (Trichosporon dermatis): 8 µg/mL (≈ 8.66 µM) | MIC50 (Aspergillus sclerotiorum): 0.5 µg/mL (≈ 0.541 µM) | MIC90 (Aspergillus sclerotiorum): > 16 µg/mL | MIC50 (Aureobasidium pullulans): 0.25 µg/mL (≈ 0.271 µM) | MIC90 (Aureobasidium pullulans): 1 µg/mL (≈ 1.08 µM) | MIC50 (Beauveria bassiana): 0.5 µg/mL (≈ 0.541 µM) | MIC90 (Beauveria bassiana): > 16 µg/mL | MIC50 (Fusarium verticillioides): 2 µg/mL (≈ 2.16 µM) | MIC90 (Fusarium verticillioides): 4 µg/mL (≈ 4.33 µM) | MIC50 (Acremonium sp.): 4 µg/mL (≈ 4.33 µM) | MIC90 (Acremonium sp.): > 16 µg/mL | MIC50 ([Candida] zeylanoides): 0.12 µg/mL (≈ 0.13 µM) | MIC90 ([Candida] zeylanoides): 1 µg/mL (≈ 1.08 µM) | MIC50 (Aspergillus): 0.5 µg/mL (≈ 0.541 µM) | MIC90 (Aspergillus): > 16 µg/mL | MIC50 (Exophiala jeanselmei): 0.25 µg/mL (≈ 0.271 µM) | MIC90 (Exophiala jeanselmei): 1 µg/mL (≈ 1.08 µM) | MIC50 (Kluyveromyces marxianus): 0.25 µg/mL (≈ 0.271 µM) | MIC90 (Kluyveromyces marxianus): 0.5 µg/mL (≈ 0.541 µM) | MIC50 (Cladosporium): 0.25 µg/mL (≈ 0.271 µM) | MIC90 (Cladosporium): 1 µg/mL (≈ 1.08 µM) | MIC50 (Naganishia albida): 0.5 µg/mL (≈ 0.541 µM) | MIC90 (Naganishia albida): 8 µg/mL (≈ 8.66 µM) | MIC50 (Scytalidium hyalinum): 0.25 µg/mL (≈ 0.271 µM) | MIC90 (Scytalidium hyalinum): 1 µg/mL (≈ 1.08 µM) | MIC50 (Fennellia nivea): 0.5 µg/mL (≈ 0.541 µM) | MIC90 (Fennellia nivea): > 16 µg/mL | MIC50 (Aspergillus sydowii): 1 µg/mL (≈ 1.08 µM) | MIC90 (Aspergillus sydowii): 2 µg/mL (≈ 2.16 µM) | MIC50 (Candida tropicalis): 0.12 µg/mL (≈ 0.13 µM) | MIC90 (Candida tropicalis): 0.25 µg/mL (≈ 0.271 µM) | MIC50 (Saksenaea vasiformis): 2 µg/mL (≈ 2.16 µM) | MIC90 (Saksenaea vasiformis): > 16 µg/mL | MIC50 (Penicillium): 0.5 µg/mL (≈ 0.541 µM) | MIC90 (Penicillium): 2 µg/mL (≈ 2.16 µM) | MIC50 (Lewia infectoria): 0.06 µg/mL (≈ 0.0649 µM) | MIC90 (Lewia infectoria): > 16 µg/mL | MIC50 [2]: 2 µg/mL (≈ 2.16 µM) | MIC90 [2]: > 16 µg/mL | MIC50 ([Candida] intermedia): 0.12 µg/mL (≈ 0.13 µM) | MIC90 ([Candida] intermedia): 1 µg/mL (≈ 1.08 µM) | MIC50 [3]: 0.12 µg/mL (≈ 0.13 µM) | MIC90 [3]: 1 µg/mL (≈ 1.08 µM) | MIC50 (Torulaspora delbrueckii): 0.12 µg/mL (≈ 0.13 µM) | MIC90 (Torulaspora delbrueckii): 1 µg/mL (≈ 1.08 µM) | MIC50 (Lichtheimia corymbifera): 0.12 µg/mL (≈ 0.13 µM) | MIC90 (Lichtheimia corymbifera): 0.25 µg/mL (≈ 0.271 µM) | MIC50 (Hortaea werneckii): 0.25 µg/mL (≈ 0.271 µM) | MIC90 (Hortaea werneckii): 1 µg/mL (≈ 1.08 µM) | MIC50 (Saccharomyces cerevisiae): 0.12 µg/mL (≈ 0.13 µM) | MIC90 (Saccharomyces cerevisiae): 0.25 µg/mL (≈ 0.271 µM) | MIC50 (Aspergillus ustus): 0.5 µg/mL (≈ 0.541 µM) | MIC90 (Aspergillus ustus): > 16 µg/mL | MIC50 [4]: 0.06 µg/mL (≈ 0.0649 µM) | MIC90 [4]: 0.5 µg/mL (≈ 0.541 µM) | MIC50 [5]: 0.5 µg/mL (≈ 0.541 µM) | MIC90 [5]: > 16 µg/mL | MIC50 (Debaryomyces hansenii): 0.12 µg/mL (≈ 0.13 µM) | MIC90 (Debaryomyces hansenii): 1 µg/mL (≈ 1.08 µM) | MIC50 (Aspergillus niger): 0.25 µg/mL (≈ 0.271 µM) | MIC90 (Aspergillus niger): 0.25 µg/mL (≈ 0.271 µM) | MIC50 (Yarrowia lipolytica): 0.5 µg/mL (≈ 0.541 µM) | MIC90 (Yarrowia lipolytica): 0.5 µg/mL (≈ 0.541 µM) | MIC50 (Paecilomyces lilacinus): > 16 µg/mL | MIC90 (Paecilomyces lilacinus): > 16 µg/mL | MIC50 (Exophiala dermatitidis): 0.25 µg/mL (≈ 0.271 µM) | MIC90 (Exophiala dermatitidis): 1 µg/mL (≈ 1.08 µM) | MIC50 (Trichosporon domesticum): 0.5 µg/mL (≈ 0.541 µM) | MIC90 (Trichosporon domesticum): 8 µg/mL (≈ 8.66 µM) | MIC50 (Candida parapsilosis): 0.12 µg/mL (≈ 0.13 µM) | MIC90 (Candida parapsilosis): 0.25 µg/mL (≈ 0.271 µM) | MIC50 (Fusarium reticulatum): 0.5 µg/mL (≈ 0.541 µM) | MIC90 (Fusarium reticulatum): > 16 µg/mL | MIC50 (Papiliotrema laurentii): 0.5 µg/mL (≈ 0.541 µM) | MIC90 (Papiliotrema laurentii): 8 µg/mL (≈ 8.66 µM) | MIC50 (Rhizomucor): 2 µg/mL (≈ 2.16 µM) | MIC90 (Rhizomucor): > 16 µg/mL | MIC50 (Trichoderma): 0.5 µg/mL (≈ 0.541 µM) | MIC90 (Trichoderma): > 16 µg/mL | MIC50 (Fusarium proliferatum): 2 µg/mL (≈ 2.16 µM) | MIC90 (Fusarium proliferatum): 4 µg/mL (≈ 4.33 µM) | MIC50 (Fusarium oxysporum): 1 µg/mL (≈ 1.08 µM) | MIC90 (Fusarium oxysporum): 2 µg/mL (≈ 2.16 µM)
